Source: PubChem BioAssay
NRP1-CendR mod – modulators of CendR peptide binding to human neuropilin-1; O14786; FAM-RPARPAR peptide binding to NRP-1, fluorescence polarization; inhibition, % at 25 µM; 360,000 tested, 0.85% active; AID 602438;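 active = inhibition or corrected inhibition above about 18%, plus a signal ratio from 0.5 to 1.5, limit read from the data, passing the limit was not always enough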
V-ATPase pH – regulators of yeast V-ATPase proton transport. 350,000 tested, 0.37% active. AID 504577. response, % at 10 µM. S. cerevisiae, pHLuorin cytosolic pH fluorescence; in the data active = response mostly above about 7.3%, no sharp cut-off; inactive = mostly below about 5.4%; also: actives read high
Exocytosis inh – blocks lytic granule exocytosis | TALL-104 LAMP-1 surface exposure, flow cytometry; cells stimulated with thapsigargin and PMA | inhibition, % at 10 µM | 360,000 tested, 0.66% active | AID 651702;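 active = inhibition above about 55%, limit read from the data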
ASAP1 inh – blocks human ASAP1-stimulated Arf1 GTP hydrolysis; Q9ULH1; GDP FP detection; inhibition, % at 16.5 µM; 360,000 tested, 0.19% active; in the data active = inhibition above about 25%
Target sequence (Q9ULH1 325-724 limits assumed): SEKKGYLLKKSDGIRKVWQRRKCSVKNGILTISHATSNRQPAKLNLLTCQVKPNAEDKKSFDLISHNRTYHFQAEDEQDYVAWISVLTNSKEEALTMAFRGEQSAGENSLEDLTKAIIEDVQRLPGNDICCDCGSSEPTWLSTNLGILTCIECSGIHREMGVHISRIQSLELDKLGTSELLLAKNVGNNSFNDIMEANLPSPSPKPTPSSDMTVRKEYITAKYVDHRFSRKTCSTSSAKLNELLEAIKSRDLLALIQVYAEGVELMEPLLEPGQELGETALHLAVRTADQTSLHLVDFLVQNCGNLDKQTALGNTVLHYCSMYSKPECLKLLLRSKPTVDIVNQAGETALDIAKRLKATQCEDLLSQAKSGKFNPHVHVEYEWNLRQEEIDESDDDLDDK
ARFGAP1 inhibitor – rat ARFGAP1 inhibition | inhibition, % at 16.5 µM | Q62848 | 360,000 tested, 0.26% active | AID 651572 | Arfgap1-stimulated ARF1 GTP hydrolysis, GDP FP detection;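 active = inhibition above a per-plate limit, mean inhibition of low control wells plus 3 SD, cut at about 25% in these data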
Target sequence (Q62848 1-136 limits assumed): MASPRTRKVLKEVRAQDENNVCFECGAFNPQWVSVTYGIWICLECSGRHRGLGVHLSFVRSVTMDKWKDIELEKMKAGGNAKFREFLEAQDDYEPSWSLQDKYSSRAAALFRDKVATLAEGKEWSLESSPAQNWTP
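Repeats: one replicate per compound; assay system: rat Arfgap1 catalytic domain, aa 1-136; times: enzyme reaction 120 min at 25 °C after 20 min preincubation; detection: FP of antibody-bound GDP Alexa 633 tracer, ex 620/em 688 nm; benchmarks: high control wells lacking Arfgap1, low control full reaction with DMSO; reagent: human ARF1(Δ1-17)-GTP substrate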
VATPase regulator – modulates yeast V-ATPase proton transport; shares compounds with V-ATPase pH; S. cerevisiae pHLuorin cytosolic pH; response, % at 10 µM; 980 tested, 2% active; AID 602197; in the data active = response above about 24%
Numbers stand for hits. Sampled rows, rich in hits. Any-hit rate of the full collection: about 2.2%.

What do the screens show for `N#C/C(=C\c1ccncc1)c1nc2ccccc2o1`?
NRP1-CendR mod: inactive; V-ATPase pH: inactive; Exocytosis inh: inactive; ASAP1 inh: inactive; ARFGAP1 inhibitor: inactive

Results for O=S(=O)(c1ccc(F)cc1)N1CCN(CC(O)COCC2CCCO2)CC1 (centres undefined) ?
NRP1-CendR mod: inactive; V-ATPase pH: 9.8; Exocytosis inh: inactive; ASAP1 inh: inactive; ARFGAP1 inhibitor: inactive; VATPase regulator: inactive

What do the screens show for `COc1ccc(N(CC(=O)Nc2cccc3ccccc23)S(C)(=O)=O)cc1`?
NRP1-CendR mod: inactive; V-ATPase pH: 8.5; Exocytosis inh: inactive; ASAP1 inh: inactive; ARFGAP1 inhibitor: inactive; VATPase regulator: inactive

What do the screens show for `COc1cc(F)ccc1-c1cc(C(=O)Nc2ccc(NC(C)=O)cc2)[nH]n1`?
NRP1-CendR mod: inactive; Exocytosis inh: inactive; ASAP1 inh: inactive; ARFGAP1 inhibitor: inactive

Results for CC1(C)CC(CCNS(=O)(=O)c2ccccc2)(c2ccccc2)CCO1 (centres undefined) ?
NRP1-CendR mod: inactive; V-ATPase pH: inactive; Exocytosis inh: inactive; ASAP1 inh: inactive; ARFGAP1 inhibitor: inactive

How did CC(C)NC(=O)N(C)C[C@H]1Oc2ccc(NC(=O)NC3CCCCC3)cc2C(=O)N([C@H](C)CO)C[C@@H]1C do in these assays?
NRP1-CendR mod: inactive; V-ATPase pH: inactive; Exocytosis inh: inactive; ASAP1 inh: inactive; ARFGAP1 inhibitor: inactive

How did COC(=O)c1ccc(-n2c(C)cc(C(=O)CSc3cccc[n+]3[O-])c2C)cc1 do in these assays?
NRP1-CendR mod: inactive; V-ATPase pH: 11.6; Exocytosis inh: inactive; ASAP1 inh: inactive; ARFGAP1 inhibitor: inactive; VATPase regulator: inactive

How did CCOCCCNC(=O)/C(C#N)=C/c1cc(OC)c(O)c([N+](=O)[O-])c1 do in these assays?
NRP1-CendR mod: inactive; V-ATPase pH: inactive; Exocytosis inh: inactive; ASAP1 inh: inactive; ARFGAP1 inhibitor: inactive

How did O=C(Cc1n[nH]c(=O)c2ccccc12)OCC(=O)c1ccc2c(c1)OCCO2 do in these assays?
NRP1-CendR mod: inactive; V-ATPase pH: 12.1; Exocytosis inh: inactive; ASAP1 inh: inactive; ARFGAP1 inhibitor: inactive; VATPase regulator: inactive

What do the screens show for `O=P(O)(OCc1ccccc1)OCc1ccccc1`?
NRP1-CendR mod: inactive; V-ATPase pH: inactive; Exocytosis inh: inactive; ASAP1 inh: inactive; ARFGAP1 inhibitor: inactive

What do the screens show for `COc1cccc(C(NC(C)=O)c2nc(-c3cccc(C(=O)O)c3)cs2)c1` (centres undefined)?
NRP1-CendR mod: inactive; Exocytosis inh: inactive; ASAP1 inh: inactive; ARFGAP1 inhibitor: inactive

What do the screens show for `Cc1ccc(/C=C/C(=O)N2CCCC(C(N)=O)C2)o1` (centres undefined)?
NRP1-CendR mod: inactive; V-ATPase pH: inactive; Exocytosis inh: inactive; ASAP1 inh: inactive; ARFGAP1 inhibitor: inactive

Results for COc1ccc(N2C[C@H](CSC)[C@@H](CC(=O)Nc3ccccc3)C2=O)cc1 ?
NRP1-CendR mod: inactive; V-ATPase pH: 7.0; Exocytosis inh: inactive; ASAP1 inh: inactive; ARFGAP1 inhibitor: inactive; VATPase regulator: inactive

What do the screens show for `CCCCCCCN1CCN=C1Nc1ccccc1`?
NRP1-CendR mod: inactive; V-ATPase pH: inactive; Exocytosis inh: inactive; ASAP1 inh: inactive; ARFGAP1 inhibitor: inactive

What do the screens show for `N/C(=N\OC(=O)Cc1ccccc1[N+](=O)[O-])c1cccc(Br)c1`?
NRP1-CendR mod: inactive; V-ATPase pH: 13; Exocytosis inh: inactive; ASAP1 inh: inactive; ARFGAP1 inhibitor: inactive; VATPase regulator: inactive

How did Cc1cc(C)nc(SCc2cn3c(C)cccc3n2)n1 do in these assays?
NRP1-CendR mod: inactive; V-ATPase pH: inactive; Exocytosis inh: inactive; ASAP1 inh: inactive; ARFGAP1 inhibitor: inactive

What do the screens show for `COc1ccc2cc(S(=O)(=O)N3CCN(C)CC3)ccc2c1`?
NRP1-CendR mod: inactive; V-ATPase pH: 12.6; Exocytosis inh: inactive; ASAP1 inh: inactive; ARFGAP1 inhibitor: inactive; VATPase regulator: inactive

What do the screens show for `CCOC(=O)c1n[nH]c2ccccc12`?
NRP1-CendR mod: inactive; V-ATPase pH: inactive; Exocytosis inh: inactive; ASAP1 inh: inactive; ARFGAP1 inhibitor: inactive; VATPase regulator: inactive

What do the screens show for `Cc1ccc(C2=N/C(=C\c3c(C)nn(-c4ccccc4)c3N3CCCC3)C(=O)O2)cc1`?
NRP1-CendR mod: inactive; V-ATPase pH: 71; Exocytosis inh: inactive; ASAP1 inh: inactive; ARFGAP1 inhibitor: inactive; VATPase regulator: inactive

Results for O=C(Nc1ccc(F)c(F)c1)C1CCN(S(=O)(=O)c2cccs2)CC1 ?
NRP1-CendR mod: inactive; V-ATPase pH: 8.3; Exocytosis inh: inactive; ASAP1 inh: inactive; ARFGAP1 inhibitor: inactive; VATPase regulator: inactive

What do the screens show for `COc1ccc(C2C3=C(CC(C)(C)CC3=O)Oc3ncn4nc(-c5ccccc5)nc4c32)cc1` (centres undefined)?
NRP1-CendR mod: inactive; V-ATPase pH: 12; Exocytosis inh: inactive; ASAP1 inh: inactive; ARFGAP1 inhibitor: inactive; VATPase regulator: inactive

Results for Cc1oc(-c2ccc(Cl)cc2)nc1CS(=O)CC(=O)NCCCN1CCCC(C)C1 (centres undefined) ?
NRP1-CendR mod: inactive; V-ATPase pH: inactive; Exocytosis inh: inactive; ASAP1 inh: inactive; ARFGAP1 inhibitor: inactive

How did Cc1ccc(C(=O)C2CCOC(C)(C)C2)cc1 (centres undefined) do in these assays?
NRP1-CendR mod: inactive; V-ATPase pH: 12; Exocytosis inh: inactive; ASAP1 inh: inactive; ARFGAP1 inhibitor: inactive; VATPase regulator: inactive

How did C#CCNC(=O)C1=C[C@H](C(C)(C)C)C[C@H](OCCCCO)O1 do in these assays?
NRP1-CendR mod: inactive; V-ATPase pH: 16; Exocytosis inh: inactive; ASAP1 inh: inactive; ARFGAP1 inhibitor: inactive; VATPase regulator: inactive

How did O=C1NC(=S)S/C1=C\c1coc2ccccc2c1=O do in these assays?
NRP1-CendR mod: inactive; V-ATPase pH: 52.0; Exocytosis inh: inactive; ASAP1 inh: inactive; ARFGAP1 inhibitor: inactive; VATPase regulator: inactive

How did COc1cccc(C2C(C(=O)OCc3ccccc3)=C(C)Nc3ncnn32)c1OC (centres undefined) do in these assays?
NRP1-CendR mod: inactive; V-ATPase pH: 8.5; Exocytosis inh: inactive; ASAP1 inh: inactive; ARFGAP1 inhibitor: inactive; VATPase regulator: inactive

What do the screens show for `CC1CC(C)(C)NC(=S)N1CCC(=O)NCc1ccc(F)cc1` (centres undefined)?
NRP1-CendR mod: inactive; V-ATPase pH: inactive; Exocytosis inh: inactive; ASAP1 inh: inactive; ARFGAP1 inhibitor: inactive

Results for COC(=O)c1ccc(C2NC(=S)N(c3ccccc3)C(C)=C2C(=O)Nc2ccccc2OC)cc1 (centres undefined) ?
NRP1-CendR mod: inactive; V-ATPase pH: 11; Exocytosis inh: inactive; ASAP1 inh: inactive; ARFGAP1 inhibitor: inactive; VATPase regulator: inactive

How did CCOC(=O)c1ccc(NC(=O)C(=O)NCc2ccncc2)cc1 do in these assays?
NRP1-CendR mod: inactive; V-ATPase pH: 11; Exocytosis inh: inactive; ASAP1 inh: inactive; ARFGAP1 inhibitor: inactive; VATPase regulator: inactive

What do the screens show for `O=C(NC1CC1)c1ccc2sc([C@@H]3O[C@H](CO)[C@H](O)[C@H](O)[C@H]3O)nc2c1`?
NRP1-CendR mod: inactive; Exocytosis inh: inactive; ASAP1 inh: inactive; ARFGAP1 inhibitor: inactive
